We go through five molecules from ChEMBL document CHEMBL1914438, “Synthesis and biological activity of novel N-cycloalkyl-(cycloalkylaryl)-2-[(3-R-2-oxo-2H-[1,2,4]triazino[2,3-c]quinazoline-6-yl)thio]acetamides” (2011).

Calls of active or inactive are those of the source. The rule behind the calls is not given here.

In assay [1] the test system is Escherichia coli. Put plainly: Antibacterial activity against Escherichia coli assessed as zone of inhibition at 0.01 mg/mL after 24 hrs by stiff-plate agar-diffusion method. The class given is functional. The following applies: read-out: DIZ. An outline of the steps: (§1)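 Stiff-plate agar diffusion. Inoculum 10^9 c.f.u./mL. Compounds were streaked across grooves in the agar nutrient plate and left to diffuse. Plates were incubated 24 h at 35 °C. Read-out was inhibition zone diameter: 11–15 mm not sensitive, 16–25 mm sensitive, >25 mm highly sensitive. Vancomycin and oxacillin were the standards. Three repeats.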

The test system of assay [2] is Staphylococcus aureus. Put plainly: Antibacterial activity against Staphylococcus aureus assessed as zone of inhibition at 0.01 mg/mL after 24 hrs by stiff-plate agar-diffusion method. The class given is functional. The following applies: read-out: DIZ. Summed up:
as §1
For orientation: In agar diffusion tests the substance spreads into inoculated agar from a disc or well.

For assay [3], the system named is Mycobacterium. Nature of the assay: Antibacterial activity against Mycobacterium luteum assessed as zone of inhibition at 0.01 mg/mL after 24 hrs by stiff-plate agar-diffusion method. Type of assay: functional. The conditions noted are these: read-out: DIZ. Summed up: as §1
In assay [4] the test system is Yamadazyma tenuis. Nature of the assay: Antifungal activity against Candida tenuis assessed as zone of inhibition at 0.01 mg/mL after 48 to 72 hrs by stiff-plate agar-diffusion method. Type of assay: functional. The following applies: read-out: DIZ. Summed up: (§2)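 Fungi were tested by stiff-plate agar diffusion from a 10^9 c.f.u./mL inoculum. Compounds were placed in agar grooves and allowed to diffuse. Incubation was 48–72 h at 28–30 °C. Inhibition zone diameter was scored as not sensitive (11–15 mm), sensitive (16–25 mm) or highly sensitive (>25 mm). Nystatin was the standard. Experiments were done in triplicate.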

Assay [5] deals with Aspergillus niger. Put plainly: Antifungal activity against Aspergillus niger assessed as zone of inhibition at 0.01 mg/mL after 48 to 72 hrs by stiff-plate agar-diffusion method. The class given is functional. The following applies: read-out: DIZ. Summed up:
as §2

Assay [6] relates to Photobacterium leiognathi. Nature of the assay: Antibacterial activity against Photobacterium leiognathi Sh1 assessed as inhibition of bacterial luminescence at 0.1 mg/mL after 10 mins by bioluminometry-based acute action test. Type of assay: functional. Also noted: scale not given: the % may be the effect or the level left. An outline of the steps:
(§3)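 Marine P. leiognathi Sh1 (Azov Sea shrimp isolate) diluted in chloride solution to 10^5 cells/mL; compounds suspended in DMSO mixed with 1 mL bacterial suspension. Acute test: 10 min at 25 °C, then bioluminescence measured by bioluminometer as % of compound-free control. Tetracycline reference.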

The test system of assay [7] is Photobacterium leiognathi. Put plainly: Antibacterial activity against Photobacterium leiognathi Sh1 assessed as inhibition of bacterial luminescence at 0.1 mg/mL after 10 mins by bioluminometry-based chronic action test. The class given is functional. Details: scale not given: the % may be the effect or the level left. An outline of the steps:
(§4)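 Chronic (growth plus luminescence) test with P. leiognathi Sh1 at 10^5 cells/mL in chloride solution, compounds added in DMSO. After 10 min at 25 °C, growth medium added at 1:50 and the mix incubated 16–18 h at 30 °C. Luminescence then measured by bioluminometer as % of untreated control. Tetracycline reference.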

For assay [8], the system named is Photobacterium leiognathi. Nature of the assay: Antibacterial activity against Photobacterium leiognathi Sh1 assessed as inhibition of bacterial luminescence at 0.25 mg/mL after 10 mins by bioluminometry-based chronic action test. Details: scale not given: the % may be the effect or the level left. Type of assay: functional. An outline of the steps:
as §4

For assay [9], the system named is Escherichia coli. Put plainly: Antibacterial activity against Escherichia coli at 1 to 5 mg/mL after 24 hrs by stiff-plate agar-diffusion method. The class given is functional, organism-based. An outline of the steps: (§5)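 Agar diffusion (stiff plate) with test substances at 5 mg/mL in grooves, allowed to diffuse into nutrient agar; inoculum 10^9 c.f.u./mL; bacteria incubated 24 h at 35 °C. Read-out: inhibition zone diameter (not sensitive 11–15 mm, sensitive 16–25 mm, highly sensitive >25 mm). Vancomycin and oxacillin as standards; three repeats.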

Assay [10] has as its system Staphylococcus aureus. Put plainly: Antibacterial activity against Staphylococcus aureus at 1 to 5 mg/mL after 24 hrs by stiff-plate agar-diffusion method. Type of assay: functional, organism-based. Summed up: as §5
Assay [11] concerns Mycobacterium. Put plainly: Antibacterial activity against Mycobacterium luteum at 1 to 5 mg/mL after 24 hrs by stiff-plate agar-diffusion method. Type of assay: functional, organism-based. Summed up: as §5
Assay [12] concerns Yamadazyma tenuis. Nature of the assay: Antifungal activity against Candida tenuis at 1 to 5 mg/mL after 48 to 72 hrs by stiff-plate agar-diffusion method. Type of assay: functional, organism-based. An outline of the steps: (§6)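 Fungal plates run by stiff-plate agar diffusion, substances applied to grooves at 5 mg/mL; 10^9 c.f.u./mL cells; incubation 48–72 h at 28–30 °C. Inhibition zone diameter scored (11–15 mm not sensitive, 16–25 mm sensitive, >25 mm highly sensitive). Nystatin standard; experiments done three times.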

Assay [13] has as its system Aspergillus niger. Nature of the assay: Antifungal activity against Aspergillus niger at 1 to 5 mg/mL after 48 to 72 hrs by stiff-plate agar-diffusion method. Type of assay: functional, organism-based. Summed up: as §6
Another assay concerns CCRF-CEM. Put plainly: Cytotoxicity against human CCRF-CEM cells assessed as cell growth at 10^-5 M after 48 hrs by SRB assay. The following applies: read-out: Activity. The class given is functional. An outline of the steps:
(§7)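 NCI 60-cell-line one-dose primary screen: cells inoculated and preincubated 24–48 h, then test agent added at a single 10^-5 M concentration for a further 48 h. Endpoint is sulforhodamine B protein staining read spectrophotometrically. Reported as percent growth relative to untreated control cells.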
A general note: The SRB assay estimates cell density from bound dye.

The test system of the next assay is SNB-75. Nature of the assay: Cytotoxicity against human SNB75 cells assessed as cell growth at 10^-5 M after 48 hrs by SRB assay. Type of assay: functional. The conditions noted are these: SNB-75, 48 h, read-out: Activity. Summed up:
(§8)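 NCI human tumor cell line panel from nine cancer types. Each line was inoculated and preincubated 24–48 h, then exposed to a single concentration (10^-5 M) for 48 h. Growth was read by sulforhodamine B protein staining, measured spectrophotometrically. Value reported as percent growth of treated cells relative to untreated controls.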

For another assay, the system named is CAKI-1. Put plainly: Cytotoxicity against human Caki1 cells assessed as cell growth at 10^-5 M after 48 hrs by SRB assay. The following applies: CAKI-1, 48 h, read-out: Activity. Type of assay: functional. Summed up:
as §7

For the next assay, the system named is UO-31. Nature of the assay: Cytotoxicity against human UO31 cells assessed as cell growth at 10^-5 M after 48 hrs by SRB assay. Type of assay: functional. The following applies: UO-31, 48 h, read-out: Activity. An outline of the steps:
as §8

In a further assay the test system is PC-3. Put plainly: Cytotoxicity against human PC3 cells assessed as cell growth at 10^-5 M after 48 hrs by SRB assay. Type of assay: functional. The conditions noted are these: PC-3, 48 h, read-out: Activity. An outline of the steps:
as §8

Assay [14] relates to Photobacterium leiognathi. Put plainly: Antibacterial activity against Photobacterium leiognathi Sh1 assessed as inhibition of bacterial luminescence at 0.025 mg/mL after 10 mins by bioluminometry-based chronic action test. Type of assay: functional. Also noted: scale not given: the % may be the effect or the level left. An outline of the steps:
as §4

Assay [15] relates to Photobacterium leiognathi. Nature of the assay: Antibacterial activity against Photobacterium leiognathi Sh1 assessed as inhibition of bacterial luminescence at 0.25 mg/mL after 10 mins by bioluminometry-based acute action test. Type of assay: functional. Also noted: scale not given: the % may be the effect or the level left. Summed up: as §3
Assay [16] concerns Photobacterium leiognathi. Put plainly: Antibacterial activity against Photobacterium leiognathi Sh1 assessed as inhibition of bacterial luminescence at 0.025 mg/mL after 10 mins by bioluminometry-based acute action test. Type of assay: functional. Details: scale not given: the % may be the effect or the level left. Summed up:
as §3

Where [17] appears, read: in the assay text read “after 16 to 18 hrs” for “after 10 mins”.

In the case of `Cc1onc(-c2ccccc2)c1C(=O)N[C@@H]1C(=O)N2[C@@H]1SC(C)(C)[C@@H]2C(=O)O` [OXACILLIN], the zone of inhibition at 10 µg/mL in the assay with Escherichia coli [1] came to 0 mm; in the assay with Staphylococcus aureus [2], 21 mm; in the assay with Mycobacterium [3], 0 mm; with Yamadazyma tenuis [4] it was 0 mm; with Aspergillus niger [5] it was 0 mm.

For the molecule `Cc1nn2c(SCC(=O)O)nc3ccccc3c2nc1=O`, the Activity in assay [6] is recorded as 0%; in assay [7] (setting [17]), 61.5%; in assay [8] (setting [17]), 0%; in [14] (setting [17]), 36.4%; in [15], 0%; in assay [16] it was 66.7%. Moreover, the outcome in the assay with Escherichia coli [9], in the assay with Staphylococcus aureus [10], in the assay on Mycobacterium [11], with Yamadazyma tenuis [12] and in the assay with Aspergillus niger [13] was inactive. Further, the growth at 10 µM in the assay on CCRF-CEM turned out to be 93.3%; in the assay with SNB-75 it was 83.5%; with CAKI-1 it was 96%; in the assay on UO-31, 87.1%; with PC-3, 84.5%.

Regarding `CCC1C2CCC(C2)C1NC(=O)CSc1nc2ccccc2c2nc(=O)c(C)nn12` (centres undefined), the Activity in [6] came to 104.17%; in assay [7] (setting [17]) it was 93.06%; in assay [8] (setting [17]), 86.11%; in [14] (setting [17]), 90.28%; in assay [15], 62.5%; in assay [16] it was 91.67%. In addition, the result with Escherichia coli [9], in the assay on Staphylococcus aureus [10], with Mycobacterium [11], with Yamadazyma tenuis [12] and with Aspergillus niger [13] was inactive.

`CN(C)[C@@H]1C(O)=C(C(N)=O)C(=O)[C@@]2(O)C(O)=C3C(=O)c4c(O)cccc4[C@@](C)(O)[C@H]3C[C@@H]12` [TETRACYCLINE]: the Activity in assay [6] was found to be 9.1%; in assay [7] (setting [17]), 0%; in assay [8] (setting [17]), 0%; in assay [14] (setting [17]) it was 0%; in assay [15], 0%; in assay [16], 80.7%.

On to `Cc1ccc(-c2nn3c(SCC(=O)Nc4ccc(C56CC7CC(CC(C7)C5)C6)cc4)nc4ccccc4c3nc2=O)cc1`, for which the Activity in assay [6] is given as 96.15%; in [7], 140%; in assay [8], 16%; in [14], 170%; in assay [15] it was 50%; in [16] it was 84.62%. For the same molecule, the outcome in the assay on Escherichia coli [9], in the assay on Staphylococcus aureus [10], with Mycobacterium [11], in the assay with Yamadazyma tenuis [12] and with Aspergillus niger [13] was inactive.
